Shown are actives, neighbours in structure and some others; about 3.5% of the full set was active somewhere.
MrgX1 agonist: agonists of human MrgX1 receptor, primary screen, HEK293 cells, Fluo-4 calcium flux; AID 588627, 2011; Mas-related G-protein coupled receptor member X1 (Homo sapiens), Q96LB2; B-score at 10 µM; hit rate 0.44% among 310,000; Fluo-4 calcium fluorescence, agonist mode; active compounds read high;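 active means calcium response B-score plate-corrected fluorescence ratio at least 3 library SD, with starting fluorescence B-score inside 5 SD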
Target sequence (Q96LB2 whole entry, looked up): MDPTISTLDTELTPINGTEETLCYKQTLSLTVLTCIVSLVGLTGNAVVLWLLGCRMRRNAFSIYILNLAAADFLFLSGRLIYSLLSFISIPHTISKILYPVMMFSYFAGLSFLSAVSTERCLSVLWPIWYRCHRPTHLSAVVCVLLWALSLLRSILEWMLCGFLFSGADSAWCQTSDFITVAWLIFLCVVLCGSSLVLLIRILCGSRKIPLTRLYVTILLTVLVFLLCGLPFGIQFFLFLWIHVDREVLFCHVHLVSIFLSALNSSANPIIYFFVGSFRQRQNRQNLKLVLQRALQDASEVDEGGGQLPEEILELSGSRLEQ
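Test system: HEK293 cells stably expressing human MrgX1 receptor; amount: 15,000 cells per well; doses: compound delivered in addition one of three; times: overnight plating before 1 h dye loading; detection: Fluo-4 NW calcium-flux fluorescence, kinetic read; read-out basis: B-scored fluorescence response ratio; controls: positive and negative controls per plate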
RGS4 inh: RGS4 inhibitors, primary screen, cell-based, HEK293 M3R inducible RGS4, calcium flux. Regulator of G-protein signaling 4 (Homo sapiens), P49798. Fluo-4 calcium flux; active compounds read high; triggered by carbachol at its EC20. B-score at 10 µM. hit rate 0.45% among 310,000. AID 463165, 2010;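 active means B-score, a plate-corrected calcium signal, over three deviations above library mean, with baseline fluorescence within five deviations of library mean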;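 further: RGS4 expression induced by doxycycline in cells with stable M3 receptor; B-score is computed from the integrated fluorescence ratio over baseline after carbachol; higher B-score means a larger calcium signal and so more RGS4 inhibition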
Target sequence (P49798 whole entry, looked up): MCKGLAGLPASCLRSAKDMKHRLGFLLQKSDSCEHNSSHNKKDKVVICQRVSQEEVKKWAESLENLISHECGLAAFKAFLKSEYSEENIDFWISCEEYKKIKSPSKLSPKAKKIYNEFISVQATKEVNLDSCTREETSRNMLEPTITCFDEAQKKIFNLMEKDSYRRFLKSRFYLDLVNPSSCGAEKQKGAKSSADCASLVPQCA
RGS4 pot: RGS4 potentiators or activators, primary screen, cell-based, HEK293 M3R inducible RGS4, calcium flux. carbachol calcium flux Fluo4; active compounds read low. B-score at 10 µM. hit rate 0.92% among 310,000;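 active means B-score of the integrated calcium signal more than 4 SD below the library mean, with starting fluorescence not abnormally high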;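 further: negative B-score means reduced calcium response which marks RGS4 activation or potentiation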
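Reagent: ECmax carbachol challenge; Test system: M3R-expressing HEK293 line, RGS4 induced by doxycycline; Schedule: overnight RGS4 induction, 30 min dye load 37 °C, 20 min compound RT; Detection: calcium dye Fluo4 fluorescence; Read-out: Agonist-evoked peak-minus-minimum fluorescence over baseline, integrated ratio, B score.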
MrgX1 antagonist: antagonists of human MrgX1 receptor, primary screen, HEK293 cells, Fluo-4 calcium flux; Mas-related G-protein coupled receptor member X1 (Homo sapiens), Q96LB2; BAM8-22 antagonism; active compounds read low; B-score at 10 µM; hit rate 1.3% among 310,000; AID 588676, 2011;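 active means calcium-response B-score plate-corrected more than 3 library SD below zero, starting fluorescence within 5 deviations, no agonist response on first addition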;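 further: peak minus trough fluorescence over baseline after final BAM8-22 challenge near maximal dose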
MrgX1 PAM: positive allosteric modulators of MrgX1, primary screen, HEK293 cells, Fluo-4 calcium flux; hit rate 0.63% among 310,000; FDSS; active compounds read high; Mas-related G-protein coupled receptor member X1 (Homo sapiens), Q96LB2; AID 588675, 2011; B-score at 10 µM;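 active means plate-corrected calcium response at least 3 library SD above typical, normal starting fluorescence, not activating the receptor alone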;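 further: compound read alongside a low EC10 to EC30 dose of BAM8-22 agonist; peak minus trough fluorescence over baseline measured at the second addition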
Starred values were filed as active, the others as inactive.

Results for O=C(NCCCN1CCN(Cc2ccccc2)CC1)c1nnc(Cc2c(F)cccc2Cl)o1 ?
MrgX1 agonist: inactive; RGS4 inh: inactive; RGS4 pot: inactive; MrgX1 antagonist: -4.67*; MrgX1 PAM: inactive

Results for Cc1ccc(Cl)cc1NC(=O)CC1NCCNC1=O (configuration not stated) ?
MrgX1 agonist: inactive; RGS4 inh: inactive; RGS4 pot: inactive; MrgX1 antagonist: inactive; MrgX1 PAM: inactive

How did Cc1ccc2oc(-c3cccc(NC(=S)NC(=O)/C=C/c4ccco4)c3)nc2c1 do in these assays?
MrgX1 agonist: inactive; RGS4 inh: inactive; RGS4 pot: -7.09*; MrgX1 antagonist: inactive; MrgX1 PAM: inactive

Results for C=CCOC(=O)C1=C[C@@H](c2ccc(Br)cc2)C[C@@H](OCc2ccc(CO)cc2)O1 ?
MrgX1 agonist: inactive; RGS4 inh: inactive; RGS4 pot: inactive; MrgX1 antagonist: inactive; MrgX1 PAM: inactive

What do the screens show for `O=C(NNC(=S)NC(=O)c1ccccc1[N+](=O)[O-])c1ccccc1O`?
MrgX1 agonist: inactive; RGS4 inh: inactive; RGS4 pot: inactive; MrgX1 antagonist: inactive; MrgX1 PAM: inactive

Results for COc1cc(Cl)c(CN2CCC(CO)(CCOc3ccccc3)CC2)cc1OC ?
MrgX1 agonist: inactive; RGS4 inh: inactive; RGS4 pot: inactive; MrgX1 antagonist: inactive; MrgX1 PAM: inactive

How did O=C(CN1C(=O)/C(=C/c2c(F)cccc2Cl)Oc2ccccc21)NCc1ccco1 do in these assays?
MrgX1 agonist: inactive; RGS4 inh: inactive; RGS4 pot: inactive; MrgX1 antagonist: -6.56*; MrgX1 PAM: inactive

How did Cc1ccc(-n2nc3c(=O)n(CC(=O)NCCCc4ccccc4)nc(C)c3c2C)cc1 do in these assays?
MrgX1 agonist: inactive; RGS4 inh: inactive; RGS4 pot: inactive; MrgX1 antagonist: inactive; MrgX1 PAM: inactive

How did COc1ccc(/C=N/NC(=O)c2cc3c(ccc4ccccc43)o2)c(OC)c1 do in these assays?
RGS4 inh: inactive; RGS4 pot: -8*

Results for O=C(O)c1cccc(-c2ccc(/C=C3/SC(=Nc4ccccc4)N(Cc4cccnc4)C3=O)o2)c1 ?
MrgX1 agonist: inactive; RGS4 inh: inactive; RGS4 pot: inactive; MrgX1 antagonist: -5.08*; MrgX1 PAM: inactive

What do the screens show for `CCC(=O)O[C@]1(C(=O)SCF)[C@H](C)C[C@H]2[C@@H]3C[C@H](F)C4=CC(=O)C=C[C@]4(C)[C@@]3(F)[C@@H](O)C[C@@]21C`?
MrgX1 agonist: inactive; RGS4 inh: inactive; RGS4 pot: inactive; MrgX1 antagonist: -6.21*; MrgX1 PAM: inactive

Results for O=C(NC(=S)NNC(=O)c1ccccc1[N+](=O)[O-])c1ccccc1 ?
MrgX1 agonist: inactive; RGS4 inh: inactive; RGS4 pot: inactive; MrgX1 antagonist: inactive; MrgX1 PAM: 9.73*

Results for CN1CCCN(C(=O)CSc2ccccc2)CC1 ?
MrgX1 agonist: inactive; RGS4 inh: inactive; RGS4 pot: inactive; MrgX1 antagonist: inactive; MrgX1 PAM: inactive

Results for CCCCOc1ccc(C(=O)NCCOc2cccc(OC)c2)cc1 ?
MrgX1 agonist: inactive; RGS4 inh: inactive; RGS4 pot: inactive; MrgX1 antagonist: inactive; MrgX1 PAM: inactive

What do the screens show for `Cc1cc(F)ccc1Oc1cc(NN2CCCCC2)c([N+](=O)[O-])cc1[N+](=O)[O-]`?
MrgX1 agonist: inactive; RGS4 inh: inactive; RGS4 pot: inactive; MrgX1 antagonist: inactive; MrgX1 PAM: inactive

Results for CC(NC(=O)COC(=O)CCc1nc(=O)c2ccccc2n1C)c1ccccc1 (configuration not stated) ?
MrgX1 agonist: inactive; RGS4 inh: inactive; RGS4 pot: inactive; MrgX1 antagonist: inactive; MrgX1 PAM: inactive

What do the screens show for `CC(OC(=O)CC1CC2CCC1C2)C(=O)Nc1cccc(S(=O)(=O)N2CCOCC2)c1` (configuration not stated)?
MrgX1 agonist: inactive; RGS4 inh: inactive; RGS4 pot: inactive; MrgX1 antagonist: inactive; MrgX1 PAM: inactive

Results for CCC(=O)Oc1ccc2c(C)cc(=O)oc2c1C(=O)CC ?
MrgX1 agonist: inactive; RGS4 inh: inactive; RGS4 pot: inactive; MrgX1 antagonist: inactive; MrgX1 PAM: 6.89*

Results for COc1cc(C(=O)C(=O)c2ccc(O)c(OC)c2)ccc1O ?
MrgX1 agonist: inactive; RGS4 inh: inactive; RGS4 pot: inactive; MrgX1 antagonist: inactive; MrgX1 PAM: inactive

Results for FC(F)(F)c1cc(CCN2C(=S)NC[C@@H]2CC2CCCCC2)cc(C(F)(F)F)c1 ?
MrgX1 agonist: inactive; RGS4 inh: inactive; RGS4 pot: -9.84*; MrgX1 antagonist: inactive; MrgX1 PAM: inactive

How did CCOc1ccc(S(=O)(=O)Nc2ccc(C(=O)NCC(C)(C)N3CCOCC3)cc2)cc1 do in these assays?
MrgX1 agonist: inactive; RGS4 inh: inactive; RGS4 pot: inactive; MrgX1 antagonist: -4.93*; MrgX1 PAM: inactive

What do the screens show for `O=C(O)COc1ccccc1C(Nc1cccnc1)c1cc(Cl)c2cccnc2c1O` (configuration not stated)?
RGS4 inh: inactive; RGS4 pot: inactive

How did Cc1cc([N+](=O)[O-])nn1CCCC(=O)NCc1ccc(F)cc1 do in these assays?
MrgX1 agonist: inactive; RGS4 inh: inactive; RGS4 pot: inactive; MrgX1 antagonist: inactive; MrgX1 PAM: 14*

How did O/N=C/c1nc2cc(Cl)ccc2o1 do in these assays?
MrgX1 agonist: inactive; RGS4 inh: inactive; RGS4 pot: inactive; MrgX1 antagonist: inactive; MrgX1 PAM: 9.43*

What do the screens show for `O=c1c2cc(Br)ccc2nc(-c2ccc([N+](=O)[O-])cc2)n1O`?
MrgX1 agonist: 133*; RGS4 inh: inactive; RGS4 pot: inactive; MrgX1 antagonist: inactive; MrgX1 PAM: inactive

How did COc1ccc(Cl)cc1NC(=O)CN1C(=O)NC2(CCCC2)C1=O do in these assays?
MrgX1 agonist: inactive; RGS4 inh: inactive; RGS4 pot: inactive; MrgX1 antagonist: inactive; MrgX1 PAM: inactive

How did Cn1c(=O)c2c(nc(CN3CCc4ccccc4C3)n2CCCO)n(C)c1=O do in these assays?
MrgX1 agonist: inactive; RGS4 inh: inactive; RGS4 pot: inactive; MrgX1 antagonist: inactive; MrgX1 PAM: inactive
